# In ChEMBL document CHEMBL1121690, “Inhibition of cholesterol side-chain cleavage. 3. 22-azacholesterol analogues bearing aryl-substituted side chains” (J Med Chem, 1981):
# Molecular target: T1, cholesterol side-chain cleavage cytochrome P450 (mitochondrial) (Bos taurus, UniProt P00189)
# T1 sequence (P00189 whole entry): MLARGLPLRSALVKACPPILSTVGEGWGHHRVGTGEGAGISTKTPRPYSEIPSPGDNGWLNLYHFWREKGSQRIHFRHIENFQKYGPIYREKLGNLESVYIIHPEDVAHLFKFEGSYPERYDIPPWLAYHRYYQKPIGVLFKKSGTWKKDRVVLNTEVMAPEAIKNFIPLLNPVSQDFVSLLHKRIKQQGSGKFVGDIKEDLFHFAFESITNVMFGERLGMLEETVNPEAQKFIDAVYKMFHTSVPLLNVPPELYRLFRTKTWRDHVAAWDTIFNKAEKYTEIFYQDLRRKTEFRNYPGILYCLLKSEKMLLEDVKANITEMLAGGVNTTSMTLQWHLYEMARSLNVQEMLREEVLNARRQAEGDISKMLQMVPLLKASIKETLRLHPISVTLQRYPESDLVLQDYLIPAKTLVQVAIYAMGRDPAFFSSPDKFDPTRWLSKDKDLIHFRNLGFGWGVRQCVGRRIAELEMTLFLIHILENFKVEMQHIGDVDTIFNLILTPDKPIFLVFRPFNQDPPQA
# Experiment: Percent inhibition of cholesterol side-chain cleavage cytochrome P450 at 10 uM in bovine adrenocortical mitochondrial acetone powder preparations
# Details: cattle
# How it was run: (§1)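 Inhibitors were dissolved in DMF and added to the incubation mixture before the substrate, at final concentrations of 100 µM or less. Activity was taken from the change in isotope ratios between zero time and 2 h, read by liquid scintillation counting after the isocaproic acid was driven off by heating under vacuum.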
row,SMILES,inhibition at 10 µM
1,CC(NC(=O)Cc1ccc([N+](=O)[O-])cc1)C1CCC2C3CC=C4CC(O)CCC4(C)C3CCC12C (centres undefined),49%
2,CC(NC(=O)Cc1ccccc1)C1CCC2C3CC=C4CC(O)CCC4(C)C3CCC12C (centres undefined),44%
3,CC(NC(=O)Cc1cccc(I)c1)C1CCC2C3CC=C4CC(O)CCC4(C)C3CCC12C (centres undefined),73%

# Next, values leading:
row,inhibition at 10 µM,SMILES
1,31%,CC(C(=O)NCc1ccccc1)C1CCC2C3CC=C4CC(O)CCC4(C)C3CCC12C (centres undefined)
2,40%,COc1ccc(CCNC(C)C2CCC3C4CC=C5CC(O)CCC5(C)C4CCC23C)cc1 (centres undefined)
3,84%,CC(NC(=O)c1ccccc1)C1CCC2C3CC=C4CC(O)CCC4(C)C3CCC12C (centres undefined)

# Molecular target: T1, cholesterol side-chain cleavage cytochrome P450 (mitochondrial)
# Experiment: Percent inhibition of cholesterol side-chain cleavage cytochrome P450 at 1 uM in bovine adrenocortical mitochondrial acetone powder preparations
# Details: cattle
# How it was run: as §1
row,inhibition at 1 µM,SMILES
1,22%,CC(NC(=O)Cc1ccc([N+](=O)[O-])cc1)C1CCC2C3CC=C4CC(O)CCC4(C)C3CCC12C (centres undefined)
2,22%,CC(NCCc1ccc(Cl)cc1)C1CCC2C3CC=C4CC(O)CCC4(C)C3CCC12C (centres undefined)
3,53%,CC(NC(=O)c1ccccc1)C1CCC2C3CC=C4CC(O)CCC4(C)C3CCC12C (centres undefined)
4,18%,CC(NC(=O)Cc1cccc(I)c1)C1CCC2C3CC=C4CC(O)CCC4(C)C3CCC12C (centres undefined)

# Molecular target: T1, cholesterol side-chain cleavage cytochrome P450 (mitochondrial)
# Experiment: Percent inhibition of cholesterol side-chain cleavage cytochrome P450 at 100 uM in bovine adrenocortical mitochondrial acetone powder preparations
# Details: cattle
# How it was run: as §1
row,inhibition at 100 µM,SMILES
1,39%,CC(NC(=O)Cc1ccc([N+](=O)[O-])cc1)C1CCC2C3CC=C4CC(O)CCC4(C)C3CCC12C (centres undefined)
2,45%,CC(C(=O)NCc1ccccc1)C1CCC2C3CC=C4CC(O)CCC4(C)C3CCC12C (centres undefined)
3,84%,CC(NC(=O)c1ccccc1)C1CCC2C3CC=C4CC(O)CCC4(C)C3CCC12C (centres undefined)

# Molecular target: T1, cholesterol side-chain cleavage cytochrome P450 (mitochondrial)
# Experiment: Percent inhibition of cholesterol side-chain cleavage cytochrome P450 at 0.1 uM in bovine adrenocortical mitochondrial acetone powder preparations
# Details: cattle
# How it was run: as §1
row,SMILES,inhibition at 0.1 µM
1,CC(NC(=O)CCc1ccccc1)C1CCC2C3CC=C4CC(O)CCC4(C)C3CCC12C (centres undefined),19%
2,CC(NC(=O)Cc1ccccc1)C1CCC2C3CC=C4CC(O)CCC4(C)C3CCC12C (centres undefined),28%
3,CC(NC(=O)Cc1ccc(Cl)cc1)C1CCC2C3CC=C4CC(O)CCC4(C)C3CCC12C (centres undefined),25%

# Further lines, results first:
row,inhibition at 0.1 µM,SMILES
1,-6%,COc1ccc(CCNC(C)C2CCC3C4CC=C5CC(O)CCC5(C)C4CCC23C)cc1 (centres undefined)
2,9%,CC(NC(=O)c1ccccc1)C1CCC2C3CC=C4CC(O)CCC4(C)C3CCC12C (centres undefined)
3,38%,COc1ccc(CC(=O)NC(C)C2CCC3C4CC=C5CC(O)CCC5(C)C4CCC23C)cc1 (centres undefined)
